These results are taken from ChEMBL document CHEMBL1287726, “Bisaryldiketene derivatives: A new class of selective ligands for c-myc G-quadruplex DNA” (Bioorg Med Chem, 2010).

pIC50: −log10 of the molar value. Where “and” joins values, the source holds several entries; their conditions need not be identical. Identical values can stand only once. Calls of active or inactive are those of the source. The rule behind the calls is not given here.

For assay [1], the system named is human telomeric G-quadruplex DNA F21T (human). Kind of assay: Binding affinity to F21T G-quadruplex DNA assessed as change in melting temperature at 1 uM by FRET assay (reference value: 60 degC).
Assay [2] has as its system Nucleic Acid. Kind of assay: Binding affinity to F-c-kit1-T G-quadruplex DNA assessed as change in melting temperature at 1 uM by FRET assay (reference value: 54 degC). In kind it is nucleic-acid assay. The essentials:
(§1)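 FRET melting of dual FAM/TAMRA-labelled oligonucleotide (0.2 μM), pre-annealed in K+ buffer (90 °C 5 min, slow cooling, 4 °C overnight), in 10 mM Tris-HCl pH 7.4, 60 mM KCl with ligand at 1 μM. Equilibrated 25 °C 5 min, then heated 1 °C/min to 95 °C; excitation 492 nm, emission 516 nm. ΔTm = Tm(DNA+ligand) − Tm(DNA).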

The test system of assay [3] is Nucleic Acid. Kind of assay: Binding affinity to F-c-kit2-T G-quadruplex DNA assessed as change in melting temperature at 1 uM by FRET assay (reference value: 75 degC). In kind it is nucleic-acid assay. The essentials: as §1
In assay [4] the test system is c-myc G-quadruplex DNA F22T (human). Kind of assay: Binding affinity to human F22T G-quadruplex DNA assessed as change in melting temperature at 1 uM by FRET assay (reference value: 78 degC).
Assay [5] has as its system Nucleic Acid. Kind of assay: Binding affinity to F10T hairpin duplex DNA assessed as change in melting temperature at 1 uM by FRET assay (reference value: 64 degC).
The target of assay [6] is Nucleic Acid. Kind of assay: Binding affinity to single-strand Pu27 oligonucleotide assessed as formation of G-quadruplex complex after 3 mins by PCR stop assay. In kind it is nucleic-acid assay. The essentials:
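PCR stop assay: Pu27 with complementary Pu27rev (10 pmol each), 0.16 mM dNTP, 2.5 U Taq polymerase and ligand in 1× PCR buffer. Cycling 94 °C 3 min, then 35 cycles of 94 °C/58 °C/72 °C, 30 s each. Double-stranded product detected by electrophoresis; IC50 is the concentration inhibiting amplification by 50%.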

Assay [7] concerns Nucleic Acid. Kind of assay: Binding affinity to F22T G-quadruplex DNA assessed as decrease in melting temperature at 1 uM by FRET assay in presence of duplex DNA competitor ds26. In kind it is nucleic-acid assay. The essentials:
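Competitive FRET melting: 0.2 μM F22T premixed with excess duplex ds26 (3 μM or 10 μM), ligand at 1 μM, in 10 mM Tris-HCl pH 7.4, 60 mM KCl. Heated 1 °C/min from 25 °C to 95 °C; ex 492/em 516 nm; ΔTm determined.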

In assay [8] the test system is Nucleic Acid. Kind of assay: Binding affinity to F22T G-quadruplex DNA assessed as change in melting temperature at 1 uM by FRET assay in presence of G-quadruplex DNA competitor c-kit1. In kind it is nucleic-acid assay. The essentials: (§2)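 Competitive FRET melting: 0.2 μM F22T with ligand at 1 μM, without or with 3 μM or 10 μM unlabelled G-quadruplex competitor (c-kit1, c-kit2 or HTG21), in 10 mM Tris-HCl pH 7.4, 60 mM KCl. Heated 1 °C/min from 25 °C to 95 °C; ex 492/em 516 nm; ΔTm determined.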

For assay [9], the system named is Nucleic Acid. Kind of assay: Selectivity ratio, K for F22T G-quadruplex DNA to K for human F21T G-quadruplex DNA. In kind it is nucleic-acid assay.
For assay [10], the system named is Nucleic Acid. Kind of assay: Binding affinity to F22T G-quadruplex DNA assessed as decrease in melting temperature at 1 uM by FRET assay in presence of G-quadruplex DNA competitor HTG21. In kind it is nucleic-acid assay. The essentials: as §2
Assay [11] deals with Nucleic Acid. Kind of assay: Binding affinity to c-kit2 G-quadruplex DNA assessed as change in melting temperature by isothermal titration calorimetry. In kind it is nucleic-acid assay. Summed up:
(§3)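 ITC at 25 °C: preannealed G-quadruplex (5 μM) in cell, ligand (400 μM) in syringe, both in 10 mM Tris-HCl pH 7.4, 150 mM KCl, degassed. Thirty 10 μL injections at 4 min intervals. Heats of ligand dilution into buffer subtracted before fitting the integrated thermograms for K, ΔH, ΔS.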

For assay [12], the system named is Nucleic Acid. Kind of assay: Binding affinity to HTG21 G-quadruplex DNA assessed as change in melting temperature by isothermal titration calorimetry. In kind it is nucleic-acid assay. Summed up: as §3
Assay [13] concerns Nucleic Acid. Kind of assay: Binding affinity to Pu27 G-quadruplex DNA assessed as change in melting temperature by isothermal titration calorimetry. In kind it is nucleic-acid assay. Summed up: as §3
The test system of assay [14] is Nucleic Acid. Kind of assay: Selectivity ratio, K for F22T G-quadruplex DNA to K for c-kit1 G-quadruplex DNA. In kind it is nucleic-acid assay.
Assay [15] relates to Nucleic Acid. Kind of assay: Binding affinity to c-kit1 G-quadruplex DNA assessed as change in melting temperature by isothermal titration calorimetry. In kind it is nucleic-acid assay. Summed up: as §3
Assay [16] deals with Nucleic Acid. Kind of assay: Binding affinity to F22T G-quadruplex DNA assessed as change in melting temperature at 1 uM by FRET assay in presence of G-quadruplex DNA competitor c-kit2. In kind it is nucleic-acid assay. Summed up: as §2
In assay [17] the test system is Nucleic Acid. Kind of assay: Selectivity ratio, K for F22T G-quadruplex DNA to K for c-kit2 G-quadruplex DNA. In kind it is nucleic-acid assay.

For `C[n+]1cccc2cc(/C=C3\C[N+](C)(C)C/C(=C\c4ccc5c(ccc[n+]5C)c4)C3=O)ccc21`, the ΔTm is 7 °C in assay [1]; 14 °C with Nucleic Acid [2]; 6 °C with Nucleic Acid [3]; 7 °C in [4]; 0 °C in the assay on Nucleic Acid [5]. Further, the pIC50 at Nucleic Acid [6] is 4.90. In addition, the outcome in the assay with Nucleic Acid [7] was inactive.

`O=C1/C(=C/c2ccc3ncccc3c2)CC/C1=C\c1ccc2ncccc2c1`: the ΔTm in assay [1] worked out at 0 °C; with Nucleic Acid [2] it was 1 °C; with Nucleic Acid [3], 0 °C; in assay [4], 2 °C; in the assay with Nucleic Acid [5], 0 °C. For the same compound, the negative-log IC50 (pIC50) on Nucleic Acid [6] is less than 4.70. The outcome in the assay with Nucleic Acid [7] was inactive.

Turning to `O=C(/C=C/c1ccc2ncccc2c1)/C=C/c1ccc2ncccc2c1`, the ΔTm in assay [1] came to 3 °C; in the assay with Nucleic Acid [2], 10 °C; in the assay with Nucleic Acid [3], 5 °C; in [4], 2 °C; in the assay with Nucleic Acid [5], 0 °C. Moreover, the negative-log IC50 (pIC50) at Nucleic Acid [6] was less than 4.70. Moreover, in the assay on Nucleic Acid [7], the outcome was inactive.

In the case of `O=C1/C(=C\c2ccc3ncccc3c2)CCC/C1=C/c1ccc2ncccc2c1`, the thermal shift (ΔTm) in assay [1] was 0 °C; with Nucleic Acid [2], 1 °C; in the assay with Nucleic Acid [3], 0 °C; in assay [4] it was 2 °C; in the assay on Nucleic Acid [5], 0 °C. In addition, the negative logarithm of the IC50 (pIC50) at Nucleic Acid [6] was less than 4.70. Moreover, the outcome with Nucleic Acid [7] was inactive.

With `C[n+]1cccc2cc(/C=C/C(=O)/C=C/c3ccc4c(ccc[n+]4C)c3)ccc21`, the ΔTm worked out at 17 °C in assay [1]; 24 °C with Nucleic Acid [2]; 17 °C in the assay on Nucleic Acid [3]; 13 °C in assay [4]; 0 °C with Nucleic Acid [5]. For the same compound, the pIC50 on Nucleic Acid [6] was 6.15. In addition, the outcome in the assay on Nucleic Acid [7] was inactive.

In the case of `C[n+]1cccc2cc(/C=C3/CCC/C(=C/c4ccc5c(ccc[n+]5C)c4)C3=O)ccc21`, the shift in melting temperature (ΔTm) in assay [1] was determined as 10 °C; with Nucleic Acid [2], 17 °C; in the assay on Nucleic Acid [3], 12 °C; in assay [4], 9 °C; with Nucleic Acid [5], 0 °C. Moreover, the pIC50 at Nucleic Acid [6] was 5.96. In addition, in the assay with Nucleic Acid [7], the outcome was inactive.

In the case of `C[n+]1cccc2cc(/C=C3\CC/C(=C\c4ccc5c(ccc[n+]5C)c4)C3=O)ccc21`, the Activity with Nucleic Acid [8] and in the assay on Nucleic Acid [16] was 40% throughout. The shift in melting temperature (ΔTm) in assay [1] was found to be 23 °C; in the assay on Nucleic Acid [2], 29 °C; in the assay on Nucleic Acid [3], 20 °C; in [4] it was 17 °C; in the assay on Nucleic Acid [5], 1 °C. Moreover, the Selectivity ratio in the assay on Nucleic Acid [9] was determined as 200; with Nucleic Acid [14], 25; with Nucleic Acid [17], 25. In the assay with Nucleic Acid [10], the result was Active. The K is 1.27 ×10⁵ /M in the assay with Nucleic Acid [11]; 3.61 ×10⁴ /M with Nucleic Acid [12]; 8.05 ×10⁶ /M and 4.42 ×10⁴ /M in the assay on Nucleic Acid [13]; 3.08 ×10⁵ /M in the assay with Nucleic Acid [15]. In addition, the pIC50 on Nucleic Acid [6] is 6.05. The outcome with Nucleic Acid [7] was inactive.

On to `CN1C/C(=C\c2ccc3ncccc3c2)C(=O)/C(=C/c2ccc3ncccc3c2)C1`, for which the thermal shift (ΔTm) in assay [1] was found to be 4 °C; in the assay with Nucleic Acid [2] it was 1 °C; in the assay with Nucleic Acid [3], 1 °C; in assay [4], 1 °C; in the assay on Nucleic Acid [5], 0 °C. In addition, the pIC50 at Nucleic Acid [6] is less than 4.70. Also, the result in the assay on Nucleic Acid [7] was inactive.
